Experimental data from ChEMBL document CHEMBL1143845, “In vitro activities of isavuconazole and other antifungal agents against Candida bloodstream isolates” (2007).
Converted amounts (≈) assume the structure as drawn.

Key:
Type in all cases: functional
Candida = assay: Antifungal activity against Candida sp. bloodstream isolates by broth microdilution method
Procedure, shortened: (§1)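 CLSI M27-A2 broth microdilution in RPMI 1640 buffered to pH 7.0 with 0.165 M MOPS. Consecutive blood-culture isolates were subcultured at least twice on Sabouraud dextrose agar. Final inoculum was 0.5 × 103 to 2.5 × 10^3 cells/ml against twofold drug dilutions, incubated in air at 35°C for 24–48 h. MIC was read visually as no growth or ≥50% growth reduction versus drug-free control, depending on agent.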

Pichia kudriavzevii = assay: Antifungal activity against Candida krusei bloodstream isolates by broth microdilution method; procedure, shortened: as §1
Candida parapsilosis = assay: Antifungal activity against Candida parapsilosis bloodstream isolates by broth microdilution method; conditions: Lodderomyces parapsilosis; procedure, shortened: as §1
Nakaseomyces glabratus = assay: Antifungal activity against Candida glabrata bloodstream isolates by broth microdilution method; procedure, shortened: as §1
[1] = Antifungal activity against Candida tropicalis bloodstream isolates by broth microdilution method; procedure, shortened: as §1
Candida albicans = assay: Antifungal activity against Candida albicans bloodstream isolates by broth microdilution method; procedure, shortened: as §1

Compound | MIC50 (Candida) | MIC90 (Candida) | MIC50 (Pichia kudriavzevii) | MIC90 (Pichia kudriavzevii) | MIC50 (Candida parapsilosis) | MIC90 (Candida parapsilosis) | MIC50 (Nakaseomyces glabratus) | MIC90 (Nakaseomyces glabratus) | MIC50 [1] | MIC90 [1] | MIC50 (Candida albicans) | MIC90 (Candida albicans)
C[C@@H]1[C@H](O)[C@@H](C)/C=C/C=C/C=C/C=C/C=C/C=C/C=C/[C@H](O[C@@H]2O[C@H](C)[C@@H](O)[C@H](N)[C@@H]2O)C[C@@H]2O[C@](O)(C[C@@H](O)C[C@@H](O)[C@H](O)CC[C@@H](O)C[C@@H](O)CC(=O)O[C@H]1C)C[C@H](O)[C@H]2C(=O)O (stereo in doubt) [AMPHOTERICIN B] | 0.25 µg/mL (≈ 0.271 µM) | 0.5 µg/mL (≈ 0.541 µM) | 0.5 µg/mL (≈ 0.541 µM) | 0.5 µg/mL (≈ 0.541 µM) | 0.25 µg/mL (≈ 0.271 µM) | 0.5 µg/mL (≈ 0.541 µM) | 0.5 µg/mL (≈ 0.541 µM) | 0.5 µg/mL (≈ 0.541 µM) | 0.5 µg/mL (≈ 0.541 µM) | 0.5 µg/mL (≈ 0.541 µM) | 0.25 µg/mL (≈ 0.271 µM) | 0.5 µg/mL (≈ 0.541 µM)
OC(Cn1cncn1)(Cn1cncn1)c1ccc(F)cc1F [FLUCONAZOLE] | 1 µg/mL (≈ 3.27 µM) | 16 µg/mL (≈ 52.2 µM) | 32 µg/mL (≈ 104 µM) | 64 µg/mL (≈ 209 µM) | 1 µg/mL (≈ 3.27 µM) | 2 µg/mL (≈ 6.53 µM) | – | – | 1 µg/mL (≈ 3.27 µM) | 1 µg/mL (≈ 3.27 µM) | 0.5 µg/mL (≈ 1.63 µM) | 1 µg/mL (≈ 3.27 µM)
Nc1nc(=O)[nH]cc1F [FLUCYTOSINE] | 0.063 µg/mL (≈ 0.488 µM) | 2 µg/mL (≈ 15.5 µM) | 16 µg/mL (≈ 124 µM) | 16 µg/mL (≈ 124 µM) | 0.125 µg/mL (≈ 0.968 µM) | 0.125 µg/mL (≈ 0.968 µM) | 0.063 µg/mL (≈ 0.488 µM) | 0.063 µg/mL (≈ 0.488 µM) | 0.125 µg/mL (≈ 0.968 µM) | 128 µg/mL (≈ 992 µM) | 0.125 µg/mL (≈ 0.968 µM) | 0.25 µg/mL (≈ 1.94 µM)
C[C@@H](c1nc(-c2ccc(C#N)cc2)cs1)[C@](O)(Cn1cncn1)c1cc(F)ccc1F [ISAVUCONAZOLE] | 0.016 µg/mL (≈ 0.0366 µM) | 0.5 µg/mL (≈ 1.14 µM) | 0.5 µg/mL (≈ 1.14 µM) | 0.5 µg/mL (≈ 1.14 µM) | 0.016 µg/mL (≈ 0.0366 µM) | 0.031 µg/mL (≈ 0.0709 µM) | 0.25 µg/mL (≈ 0.571 µM) | 0.5 µg/mL (≈ 1.14 µM) | 0.031 µg/mL (≈ 0.0709 µM) | 0.063 µg/mL (≈ 0.144 µM) | 0.002 µg/mL (≈ 0.00457 µM) | 0.004 µg/mL (≈ 0.00914 µM)
CCC(C)n1ncn(-c2ccc(N3CCN(c4ccc(OCC5COC(Cn6cncn6)(c6ccc(Cl)cc6Cl)O5)cc4)CC3)cc2)c1=O (stereo not given) [ITRACONAZOLE] | 0.016 µg/mL (≈ 0.0227 µM) | 0.25 µg/mL (≈ 0.354 µM) | 0.5 µg/mL (≈ 0.709 µM) | 0.5 µg/mL (≈ 0.709 µM) | 0.016 µg/mL (≈ 0.0227 µM) | 0.063 µg/mL (≈ 0.0893 µM) | 0.5 µg/mL (≈ 0.709 µM) | 1 µg/mL (≈ 1.42 µM) | 0.031 µg/mL (≈ 0.0439 µM) | 0.031 µg/mL (≈ 0.0439 µM) | 0.008 µg/mL (≈ 0.0113 µM) | 0.016 µg/mL (≈ 0.0227 µM)
C[C@@H](c1ncncc1F)[C@](O)(Cn1cncn1)c1ccc(F)cc1F [VORICONAZOLE] | 0.031 µg/mL (≈ 0.0887 µM) | 0.5 µg/mL (≈ 1.43 µM) | 0.5 µg/mL (≈ 1.43 µM) | 1 µg/mL (≈ 2.86 µM) | 0.031 µg/mL (≈ 0.0887 µM) | 0.125 µg/mL (≈ 0.358 µM) | 0.5 µg/mL (≈ 1.43 µM) | 2 µg/mL (≈ 5.73 µM) | 0.063 µg/mL (≈ 0.18 µM) | 0.125 µg/mL (≈ 0.358 µM) | 0.016 µg/mL (≈ 0.0458 µM) | 0.031 µg/mL (≈ 0.0887 µM)
